Compounds with a hit are over-represented: about 4.3% of the library has one in this group of screens.
AHR activator: AHR activators, primary screen, cell-based, luminescence, luciferase reporter, human. Aryl hydrocarbon receptor (Homo sapiens), P35869. 2.5% of 320,000 active. activation, % at 5 µM. AHR-responsive luciferase reporter cells; in the data active = activation above about 47%;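 note: 0% = vehicle wells and 100% = reference agonist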
Target sequence (P35869 whole entry, looked up): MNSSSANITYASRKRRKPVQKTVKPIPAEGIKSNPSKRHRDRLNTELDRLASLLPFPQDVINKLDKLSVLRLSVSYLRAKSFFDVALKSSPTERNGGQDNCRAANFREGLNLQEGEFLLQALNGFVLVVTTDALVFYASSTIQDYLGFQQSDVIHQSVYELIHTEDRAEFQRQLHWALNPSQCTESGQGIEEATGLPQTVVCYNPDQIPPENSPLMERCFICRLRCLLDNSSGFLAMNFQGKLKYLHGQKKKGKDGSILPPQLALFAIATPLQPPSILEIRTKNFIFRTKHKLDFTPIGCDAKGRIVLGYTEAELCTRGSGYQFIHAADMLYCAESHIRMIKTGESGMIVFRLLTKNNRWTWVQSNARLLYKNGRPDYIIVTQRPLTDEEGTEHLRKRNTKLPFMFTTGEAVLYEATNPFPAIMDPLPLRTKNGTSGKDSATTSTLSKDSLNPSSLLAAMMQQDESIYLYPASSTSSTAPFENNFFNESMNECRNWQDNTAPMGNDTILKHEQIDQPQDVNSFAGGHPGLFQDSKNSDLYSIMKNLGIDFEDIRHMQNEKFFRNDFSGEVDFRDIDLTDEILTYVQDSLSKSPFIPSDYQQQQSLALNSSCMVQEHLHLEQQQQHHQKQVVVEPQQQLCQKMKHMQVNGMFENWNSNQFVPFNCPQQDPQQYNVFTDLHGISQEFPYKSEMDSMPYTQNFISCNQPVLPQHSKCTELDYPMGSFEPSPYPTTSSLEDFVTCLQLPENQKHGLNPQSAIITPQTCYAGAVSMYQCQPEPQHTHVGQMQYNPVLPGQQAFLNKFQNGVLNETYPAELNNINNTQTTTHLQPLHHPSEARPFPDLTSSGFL
SMARCA2 activ: SMARCA2 (BRM) function activators, primary screen, cell-based, luminescence, high throughput; MG213 cells, MMTV-luciferase reporter, dexamethasone, overnight; AID 652017, 2013; activation, % at 9.1 µM; 1% of 370,000 active; in the data active = activation above about 7.8%;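 note: 0% = vehicle wells and 100% = reference activator wells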
Hep lipid drop: inhibitors of hepatocyte lipid droplet formation, primary screen, imaging, high-throughput imaging, BODIPY stain; AML12 mouse hepatocytes, oleate lipid droplets; inhibition, % at 6.5 µM; 0.4% of 240,000 active; AID 1656, 2009;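 active = lipid droplet intensity inhibited by at least 50%, with more than 500 cells counted; inconclusive = wells with under 300 cells, treated as cytotoxic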
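material = mouse AML12 hepatocyte cell line, fixed after treatment | also added = 100 µM oleic acid challenge | doses = compound at 6.5 µM only | schedule = overnight exposure | technique = Image-based BODIPY and DAPI two-channel analysis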
SR-BI DiI-HDL act: activators of SR-BI mediated DiI-HDL uptake, primary screen, ldlA[mSR-BI] CHO cells, DiI fluorescence; activation, % at 12.5 µM; 0.096% of 320,000 active; 3 h; 100 = double the neutral-control signal;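 active = mean replicate activation of at least 60% and every replicate at or above 60%; inconclusive = mean or all-replicate condition met, but not both; inactive = mean below 60% and not all replicates reaching 60%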;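 note: 0% = median plate neutral-control signal and 100% = twice that signal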
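Assay system: LDL receptor-deficient CHO ldlA cells overexpressing murine SR-BI / Medium: BSA-supplemented, HEPES-buffered Ham's F12, pH 7.4 / Probe or stimulus: DiI-labelled HDL at 10 µg/mL final / Timing: compound with DiI-HDL co-incubation, 3 h at 37 °C / Technique: bottom-read cell fluorescence after medium removal, ex 550/em 595 nm / Measure: HDL uptake via cellular fluorescence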
Yeast superoxide: reduction of superoxide in aged yeast, primary screen, HTS; superoxide response (% of plate mean), % at 10 µM; S. cerevisiae aged cells, superoxide DHE fluorescence; stronger effect = lower value; 0.18% of 330,000 active;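 active = superoxide response under a set limit, about three screen SD below normal, cut at about 65% in these data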;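 note: yeast aged for seven days with compound at 30 °C before DHE staining; 100% = average MFI of all compound-treated wells on the plate with controls excluded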
SR-BI DiI inh: inhibitors of SR-BI mediated HDL lipid uptake, primary screen, ldlA[mSR-BI] cells, fluorescence, single point | AID 488896, 2010 | ldlA[mSR-BI] CHO cells, DiI-HDL uptake fluorescence, 3 h | 0.96% of 320,000 active | inhibition, % at 12.5 µM;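 active = mean replicate inhibition of at least 70% and a set share of replicates each scoring 70 or more; inconclusive = meets just one of the two criteria; inactive = fails both criteria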;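 note: 0% = median of neutral control wells and 100% = median of positive control wells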
DiI quencher: quenches DiI-HDL fluorescence, an SR-BI assay artifact; cell-free DiI-HDL fluorescence quenching, 30 min; 20% of 470 active; AC50, µM (top dose mostly 35 µM), without a hit: at the top dose activity change, negative = quenching; shares compounds with SR-BI DiI inh; AID 540326;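 active = quenching, a falling signal, with AC50 below a set limit tied to the top valid dose, actives reach about 32 µM in these data; inconclusive = no clear call, values can overlap the other calls; inactive = rising signal, and the rest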
* = called active by the depositor; ? = inconclusive; nt = not tested or not shown.

SMILES | AHR activator | SMARCA2 activ | Hep lipid drop | SR-BI DiI-HDL act | Yeast superoxide | SR-BI DiI inh | DiI quencher
COc1ccc(-c2cc3cc(-c4cc(OC)c(OC)c(OC)c4)ccc3o2)cc1 | -2 | 0 | nt | -14 | 111 | 14 | nt
COc1ccc(OC[C@@H](O)CNC(=O)c2cccc3c2C(=O)c2ccc(-c4ccc(F)cc4OCc4ccccc4)cc2S3(=O)=O)cc1 | 3 | nt | nt | -80 | 111 | 80* | -19%
CCOc1ccc(N(CC(=O)Nc2c(C)n(C)n(-c3ccccc3)c2=O)S(=O)(=O)c2ccc3c(c2)N(C(=O)C2CCC2)CC3)cc1 | nt | -5 | nt | nt | nt | nt | nt
Cc1c(CCOC(=O)C23CC4CC(CC(C)(C4)C2)C3)sc[n+]1Cc1ccccc1 | 0 | -3 | nt | 9 | 93 | -9 | nt
Cc1occc1-c1nnc(SCC(=O)Nc2ccccn2)n1-c1ccccc1 | nt | -3 | nt | nt | nt | nt | nt
COC(=O)c1cccc(Cn2ccc3ccc(-c4ccc5ccn(C(=O)c6ccc(C)cc6)c5c4)cc32)c1 | nt | -2 | nt | nt | nt | nt | nt
Cc1ccc(OCC(=O)NNC(=O)C2CCN(c3ncnc4sc(C)c(C)c34)CC2)cc1 | 3 | -1 | nt | -80 | 78 | 80* | 3%
COCCCNc1nc2c(-c3cccc(C)c3)nnn2c2ccccc12 | 49* | 5 | 2 | -103 | 93 | 103* | 10%
COc1cc2[nH]c(=S)nc(NCCc3ccc(C)cc3)c2cc1OC | nt | -1 | 5 | -12 | nt | 12 | nt
COc1ccccc1N=C1SC(C(=O)Nc2ccc(F)cc2)CC(=O)N1C (stereo unspecified) | -1 | 4 | -19 | 7 | 89 | -7 | nt
CCCOc1ccc(C(=O)Nc2cccnc2)cc1 | 7 | 2 | -6 | -4 | 100 | 4 | nt
CC(=O)c1ccc(-c2ccc(C(=O)Nc3nc(C)c(C(C)=O)s3)o2)cc1 | 11 | 4 | nt | -50 | 76 | 50 | -4%
CCOc1ccccc1C(=O)Nc1cccc(-c2ccc(N3CCOCC3)nn2)c1 | 13 | 2 | nt | -56 | 90 | 56 | nt
CC[C@H](CCCc1ccc(OC)cc1)CCC(=O)N(c1ccccc1)c1ccccc1 | nt | -4 | nt | nt | nt | nt | nt
Cc1cc(C)cc(N2CN=C3SCC(=O)N3C2)c1 | 2 | 0 | 3 | -71 | 101 | ? | -3%
CCC(=O)Nc1ccc(NC(=O)c2cccc(OC)c2)nc1 | 16 | 5 | 3 | -27 | 90 | 27 | nt
CC(C)(C)c1ccc(S(=O)(=O)N2CCCC(C(=O)NCc3cccs3)C2)cc1 (stereo unspecified) | nt | -2 | nt | nt | nt | nt | nt
CC(=O)CCN1CCSCCS1(=O)=O | nt | 1 | nt | nt | nt | nt | nt
CC(C)c1c(C(=O)N/N=C/c2ccoc2)nnn1-c1nonc1N | 0 | 0 | -3 | 5 | 94 | -5 | nt
O=C(OC12CCCN(C1)/C(=C/c1ccc(Cl)cc1)C2)C1CCCC1 (stereo unspecified) | nt | 0 | nt | nt | nt | nt | nt
O=C(Cc1ccccc1Cl)NCCN1C(=O)C2C3C=CC(C3)C2C1=O (stereo unspecified) | nt | -3 | nt | nt | nt | nt | nt
CCCC(=O)Nc1ccc(Cl)c(NC(=O)c2cccc(OC)c2)c1 | 10 | -5 | -26 | -78 | 110 | 78* | 2%
CCOC(=O)N1CCN(C(=O)C2CCN(C(=O)Nc3ccccc3)CC2)CC1 | -3 | -4 | nt | -74 | 99 | 74* | -1%
COc1cc(C2CC(=O)c3c([nH]c(C(=O)OCCOC(C)C)c3C)C2)cc(OC)c1OC (stereo unspecified) | 13 | -4 | -3 | -82 | 98 | 82* | -2%
O=C(CC1C=CCC1)OCCN1CCN(C2CN(Cc3cn(Cc4ccccc4Cl)nn3)S(=O)(=O)C2)CC1 (stereo unspecified) | nt | 5 | nt | nt | nt | nt | nt
SMILES | AHR activator | SMARCA2 activ | Hep lipid drop | SR-BI DiI-HDL act | Yeast superoxide | SR-BI DiI inh | DiI quencher
COc1ccccc1C(=O)Nc1ccc(Cc2ccncc2)cc1 | 46 | -3 | -4 | -3 | 95 | 3 | nt
O=C(OCC(=O)N1CCCC1)c1c[nH]c2ccccc12 | -2 | 7 | nt | 9 | 108 | -9 | nt
C#CCNC(=O)C[C@@H]1C(=O)N(Cc2ccc(OC)cc2)/C2=C/CCCCC[C@@]21C(=O)OCC | nt | -4 | nt | nt | nt | nt | nt
COc1ccc(C2C(C#N)=C(N)N(c3ccccc3C#N)C3=C2C(=O)CCC3)cc1CN1CCCC1 (stereo unspecified) | 2 | -1 | -1 | -3 | 101 | 3 | -4%
Cc1cc(C)n(-c2ccc(F)cc2)c(=O)c1C#N | -3 | 1 | -4 | 20 | 101 | -20 | nt
COC(=O)CN1CCN(C(=O)c2csc3ccccc23)CC1 | nt | -4 | nt | nt | nt | nt | nt
CN1CCC2CC1c1cc(-c3ccc(C(F)(F)F)cc3)ccc12 (stereo unspecified) | nt | -2 | nt | 12 | nt | -12 | -5%
COC(=O)c1cc2c(ccn2-c2ccc(F)cc2)n1Cc1ccc(C#N)cc1 | 1 | 0 | -5 | -78 | 108 | 78* | 2%
c1ccc(-c2nc3ccccc3[nH]2)nc1 | 17 | 3 | 11 | 33 | 89 | -33 | nt
COc1ccc(CCn2c(C)cc(C(=O)CSc3nc(N)cc(=O)[nH]3)c2C)cc1 | -3 | -7 | nt | -81 | 88 | 81* | 1%
CC(C)Cc1cc(C(=O)NCc2cccnc2)no1 | 7 | 3 | nt | 36 | 111 | -36 | nt
O=C(N[C@@H]1C/C=C\C[C@H](CC(=O)N(CCO)Cc2ccccc2)C(=O)NC[C@@H](c2ccccc2)OC1=O)OCC1c2ccccc2-c2ccccc21 | 1 | 0 | nt | -85 | 83 | 85* | 1%
CC(=O)c1ccc(N2CCN(C(=O)c3cc(-c4cccnc4)nc4ccc(Br)cc34)CC2)cc1 | 6 | -3 | 28 | -9 | 90 | 9 | -5%
O=S1(=O)C=CCN1Cc1cn(Cc2ccccc2)nn1 | nt | 0 | nt | nt | nt | nt | nt
CC(C)[C@H](NS(=O)(=O)c1ccc(F)cc1F)C(=O)N1CCC[C@H]1C(=O)NCCc1ccccc1Cl | nt | -3 | nt | nt | nt | nt | nt
CCCC(=O)N1CCc2cc(-c3nc(N)sc3C)ccc21 | -8 | 3 | nt | -75 | 89 | 75* | -9%
Cc1cc(C)c2c(c1)NC(c1cc3c(cc1Br)OCO3)C1CC=CC21 (stereo unspecified) | 1 | -1 | 34 | -70 | 92 | ? | -14%
Cc1ccc(Cn2cc(CN3[C@H](C)COc4cc(Br)ccc4S3(=O)=O)nn2)cc1 | nt | 2 | nt | nt | nt | nt | nt

Screening data deposited in PubChem BioAssay by several laboratories.
